Results reported in ChEMBL document CHEMBL1131419, “Methoxy-substituted 3-formyl-2-phenylindoles inhibit tubulin polymerization” (J Med Chem, 1998).

Key:
Tubulin (Bos taurus) = Tubulin (Bos taurus) (UniProt Q6B856+Q862L2+Q862F3); assay: Tested for its capability of competing with colchicine for binding to tubulin.; assay type: protein assay; parameters: concentration or dose not given beside the values; details: concentration not given here
In short: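 Calf brain tubulin (cycled, diluted 1:10 in PEM pH 6.6–6.7) incubated with 1 μM [3H]colchicine and 10 μM inhibitor (DMSO) for 30 min at 37 °C; GTP added on ice, mixture filtered through DEAE-cellulose filters, washed with PEM, bound radioactivity counted by liquid scintillation; no-tubulin mixtures as background. Mean of two independent experiments.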

Tubulin = Tubulin (Bos taurus, UniProt Q6B856+Q862L2+Q862F3); assay type: protein assay

Row | SMILES | inhibition (Tubulin (Bos taurus)) [%] | IC50 (Tubulin) [µM]
1 | COc1ccc(-c2[nH]c3cc(F)ccc3c2C=O)cc1 | – | 1.8
2 | CCCC1Cc2cc(OC)ccc2-c2c(C=O)c3ccc(OC)cc3n21 (configuration not stated) | < 10 | –
3 | CCCCC1Cc2cc(O)ccc2-c2c(C=O)c3ccc(O)cc3n21 (configuration not stated) | – | 8.9
4 | COc1ccc(-c2[nH]c3ccccc3c2C=O)cc1 | – | 3.3
5 | CCCC1Cc2cc(O)ccc2-c2c(C=O)c3ccc(O)cc3n21 (configuration not stated) | 40 | 19

Continued, values first:

Row | inhibition (Tubulin (Bos taurus)) [%] | IC50 (Tubulin) [µM] | SMILES
6 | 23 | 1.5 | COc1ccc(-c2[nH]c3cc(OC)ccc3c2C=O)cc1
7 | 56 | 1.8 | COc1ccc(-c2sc3cc(OC)ccc3c2C=O)cc1
8 | – | 4 | COc1ccc(-c2[nH]c3ccc(OC)cc3c2C=O)cc1
9 | 30 | – | COc1ccc(-c2c(C=O)c3ccc(OC)cc3n2C)cc1
